Measured values published in ChEMBL document CHEMBL1148704, “First total synthesis of protoapigenone and its analogues as potent cytotoxic agents” (J Med Chem, 2007).

Tests used:
[1] = system: HepG2; assay: Cytotoxicity against human HepG2 cells after 72 hrs by MTT colorimetric method; assay type: functional, cell-based; conditions: HepG2, 72 h
[2] = system: A549; assay: Cytotoxicity against human A549 cells after 72 hrs by MTT colorimetric method; assay type: functional, cell-based; conditions: A549, 72 h
Procedure, shortened: (§1)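 Cell lines from ATCC, grown in RPMI-1640 with 10% FBS, 100 U/mL penicillin and 100 µg/mL streptomycin at 37 °C, humidified 5% CO₂. Seeded at 5000-10000 cells/well, treated on day two for 72 h. Attached cells then given MTT (0.5 mg/mL, 1 h), formazan solubilized in DMSO, colorimetric readout. IC₅₀ values reported.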

[3] = system: MCF7; assay: Cytotoxicity against human MCF7 cells after 72 hrs by MTT colorimetric method; assay type: functional, cell-based; conditions: MCF7, 72 h; procedure, shortened: as §1
[4] = system: MDA-MB-231; assay: Cytotoxicity against human MDA-MB-231 cells after 72 hrs by MTT colorimetric method; assay type: functional, cell-based; conditions: MDA-MB-231, 72 h; procedure, shortened: as §1
[5] = Cytotoxicity against human Hep3B cells after 72 hrs by MTT colorimetric method; assay type: functional, cell-based, Hep 3B2; procedure, shortened: as §1

SMILES	IC50 [1]	IC50 [2]	IC50 [3]	IC50 [4]	IC50 [5]
COC1(c2cc(=O)c3ccccc3o2)C=CC(=O)C=C1	40900 nM	> 74600 nM	7990 nM	5490 nM	5410 nM
O=C1C=CC(O)(c2cc(=O)c3c(O)cccc3o2)C=C1	4960 nM	5070 nM	3440 nM	670 nM	1300 nM
COc1cc(OC)c2c(=O)cc(C3(OC)C=CC(=O)C=C3)oc2c1	27000 nM	> 61000 nM	4210 nM	4700 nM	3780 nM
COc1cc(OC)c2c(=O)cc(C3(O)C=CC(=O)C=C3)oc2c1	5030 nM	1270 nM	1210 nM	540 nM	670 nM
O=C1C=CC(O)(c2cc(=O)c3c(O)cc(O)cc3o2)C=C1 [PROTOAPIGENONE]	8110 nM	13800 nM	3740 nM	1430 nM	2270 nM
COCOc1cc(O)c2c(=O)cc(C3(O)C=CC(=O)C=C3)oc2c1	15600 nM	24600 nM	5240 nM	1730 nM	2390 nM
O=C1C=CC(O)(c2cc(=O)c3c(ccc4ccccc43)o2)C=C1	3550 nM	1810 nM	660 nM	390 nM	300 nM
O=C1C=CC(O)(c2cc(=O)c3ccccc3o2)C=C1	6730 nM	5240 nM	1730 nM	710 nM	1260 nM
COc1cc(O)c2c(=O)cc(C3(O)C=CC(=O)C=C3)oc2c1	570 nM	3100 nM	1700 nM	430 nM	670 nM
COC1(c2cc(=O)c3ccc4ccccc4c3o2)C=CC(=O)C=C1	14400 nM	28300 nM	2960 nM	1070 nM	600 nM
COc1cccc2c1C(=O)c1c(O)c3c(c(O)c1C2=O)C[C@@](O)(C(=O)CO)C[C@@H]3O[C@H]1C[C@H](N)[C@H](O)[C@H](C)O1 [DOXORUBICIN]	–	360 nM	740 nM	140 nM	620 nM
COC1(c2cc(=O)c3c(ccc4ccccc43)o2)C=CC(=O)C=C1	9940 nM	25800 nM	2700 nM	1160 nM	1100 nM
COC1(c2cc(=O)c3c(O)cccc3o2)C=CC(=O)C=C1	26900 nM	57600 nM	5460 nM	1900 nM	2320 nM
